Experimental findings from ChEMBL document CHEMBL5360527, “Synthesis, binding affinity, and inhibitory capacity of cyclodextrin-based multivalent glycan ligands for human galectin-3” (Bioorg Med Chem, 2022) are described below.

Assay [1] concerns the target T1, Galectin-3 (Homo sapiens, UniProt P17931). Nature of the assay: Binding affinity to human galectin 3 by surface plasma resonance analysis. Summed up:
(§1)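 Recombinant human Gal-3 amine-coupled to a CM5 chip (about 1000 RU) with an ethanolamine reference channel. Analytes were serially diluted in 0.01 M HEPES pH 7.4, 0.15 M NaCl and 0.005% P20, then run at 25 °C and 30 μL/min with 120 s association and 300 s dissociation, followed by 3 M MgCl2 regeneration. EC50 was taken from the fitted binding curve.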

In assay [2] the target is T1, Galectin-3. Nature of the assay: Inhibition of human galectin 3 binding to human A549 cells incubated for 1 hr. Format: cell-based. The procedure, abridged:
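A549 cells were grown in plates, fixed, and blocked overnight at 4 °C with 3% BSA in PBS. Biotinylated Gal-3 (5 μg/ml), premixed with compound at 3–300 μM, was then added for 1 h at 4 °C. Bound Gal-3 was detected with streptavidin-HRP and TMB, stopped with 1 M HCl, and read at OD450. Percent inhibition came from a Gal-3 standard curve, and EC50 from a five-parameter asymmetric fit.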

For assay [3], the target named is T1, Galectin-3. The experiment in a line: Binding affinity to human galectin 3 assessed as relative affinity by surface plasma resonance analysis. The procedure, abridged: as §1
Assay [4] addresses T1, Galectin-3. Nature of the assay: Binding affinity to human galectin 3 assessed as relative affinity per sugar unit on cyclodextrin by surface plasma resonance analysis. Summed up: as §1

T1 sequence (P17931 whole entry): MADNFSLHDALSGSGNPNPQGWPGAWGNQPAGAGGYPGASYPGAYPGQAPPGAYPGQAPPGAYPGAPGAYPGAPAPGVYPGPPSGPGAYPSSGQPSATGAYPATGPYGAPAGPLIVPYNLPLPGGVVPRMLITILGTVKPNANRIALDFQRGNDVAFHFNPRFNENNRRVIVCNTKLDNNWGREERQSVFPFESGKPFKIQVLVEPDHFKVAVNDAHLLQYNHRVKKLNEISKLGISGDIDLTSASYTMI

Consider `CC(=O)N[C@H]1[C@@H](OCCOCCOCCn2cc(CCC(=O)NC[C@H]3O[C@@H]4O[C@H]5[C@H](O)[C@@H](O)[C@@H](O[C@H]6[C@H](O)[C@@H](O)[C@@H](O[C@H]7[C@H](O)[C@@H](O)[C@@H](O[C@H]8[C@H](O)[C@@H](O)[C@@H](O[C@H]9[C@H](O)[C@@H](O)[C@@H](O[C@H]%10[C@H](O)[C@@H](O)[C@@H](O[C@H]3[C@H](O)[C@H]4O)O[C@@H]%10CNC(=O)CCc3cn(CCOCCOCCO[C@H]4O[C@H](CO)[C@H](O)[C@H](O[C@@H]%10O[C@H](CO)[C@H](O)[C@H](O)[C@H]%10O)[C@H]4NC(C)=O)nn3)O[C@@H]9CNC(=O)CCc3cn(CCOCCOCCO[C@H]4O[C@H](CO)[C@H](O)[C@H](O[C@@H]9O[C@H](CO)[C@H](O)[C@H](O)[C@H]9O)[C@H]4NC(C)=O)nn3)O[C@@H]8CNC(=O)CCc3cn(CCOCCOCCO[C@H]4O[C@H](CO)[C@H](O)[C@H](O[C@@H]8O[C@H](CO)[C@H](O)[C@H](O)[C@H]8O)[C@H]4NC(C)=O)nn3)O[C@@H]7CNC(=O)CCc3cn(CCOCCOCCO[C@H]4O[C@H](CO)[C@H](O)[C@H](O[C@@H]7O[C@H](CO)[C@H](O)[C@H](O)[C@H]7O)[C@H]4NC(C)=O)nn3)O[C@@H]6CNC(=O)CCc3cn(CCOCCOCCO[C@H]4O[C@H](CO)[C@H](O)[C@H](O[C@@H]6O[C@H](CO)[C@H](O)[C@H](O)[C@H]6O)[C@H]4NC(C)=O)nn3)O[C@@H]5CNC(=O)CCc3cn(CCOCCOCCO[C@H]4O[C@H](CO)[C@H](O)[C@H](O[C@@H]5O[C@H](CO)[C@H](O)[C@H](O)[C@H]5O)[C@H]4NC(C)=O)nn3)nn2)O[C@H](CO)[C@H](O)[C@@H]1OC1O[C@H](CO)[C@H](O)[C@H](O)[C@H]1O` (stereo not given in full), for which the EC50 at Galectin-3 [1] came to 3.16 µM; on Galectin-3 [2] it was 10.5 µM. For the same molecule, the relative binding affinity (RBA) on Galectin-3 [3] amounted to 464; on Galectin-3 [4], 66.4.
For the molecule `CC(=O)N[C@H]1[C@@H](OCCOCCOCCN=[N+]=[N-])O[C@H](CO)[C@H](O)[C@@H]1O[C@@H]1O[C@H](CO)[C@H](O)[C@H](O)[C@H]1O`, the relative binding affinity (RBA) at Galectin-3 [3] was less than 1.47.
Same read-out and setting: as for `CC(=O)N[C@H]1[C@@H](OCCOCCOCCN=[N+]=[N-])O[C@H](CO)[C@H](O)[C@@H]1O`, the figure is less than 1.47.
As to `O=C(CCc1cn(CCOCCOCCO[C@@H]2O[C@H](CO)[C@@H](O[C@@H]3O[C@H](CO)[C@H](O)[C@H](O)[C@H]3O)[C@H](O)[C@H]2O)nn1)NC[C@H]1O[C@@H]2O[C@H]3[C@H](O)[C@@H](O)[C@@H](O[C@H]4[C@H](O)[C@@H](O)[C@@H](O[C@H]5[C@H](O)[C@@H](O)[C@@H](O[C@H]6[C@H](O)[C@@H](O)[C@@H](O[C@H]7[C@H](O)[C@@H](O)[C@@H](O[C@H]8[C@H](O)[C@@H](O)[C@@H](O[C@H]1[C@H](O)[C@H]2O)O[C@@H]8CNC(=O)CCc1cn(CCOCCOCCO[C@@H]2O[C@H](CO)[C@@H](O[C@@H]8O[C@H](CO)[C@H](O)[C@H](O)[C@H]8O)[C@H](O)[C@H]2O)nn1)O[C@@H]7CNC(=O)CCc1cn(CCOCCOCCO[C@@H]2O[C@H](CO)[C@@H](O[C@@H]7O[C@H](CO)[C@H](O)[C@H](O)[C@H]7O)[C@H](O)[C@H]2O)nn1)O[C@@H]6CNC(=O)CCc1cn(CCOCCOCCO[C@@H]2O[C@H](CO)[C@@H](O[C@@H]6O[C@H](CO)[C@H](O)[C@H](O)[C@H]6O)[C@H](O)[C@H]2O)nn1)O[C@@H]5CNC(=O)CCc1cn(CCOCCOCCO[C@@H]2O[C@H](CO)[C@@H](O[C@@H]5O[C@H](CO)[C@H](O)[C@H](O)[C@H]5O)[C@H](O)[C@H]2O)nn1)O[C@@H]4CNC(=O)CCc1cn(CCOCCOCCO[C@@H]2O[C@H](CO)[C@@H](O[C@@H]4O[C@H](CO)[C@H](O)[C@H](O)[C@H]4O)[C@H](O)[C@H]2O)nn1)O[C@@H]3CNC(=O)CCc1cn(CCOCCOCCO[C@@H]2O[C@H](CO)[C@@H](O[C@@H]3O[C@H](CO)[C@H](O)[C@H](O)[C@H]3O)[C@H](O)[C@H]2O)nn1`, the EC50 on Galectin-3 [1] came out at 25.3 µM; on Galectin-3 [2] it was 23.5 µM. The results for the relative binding affinity (RBA) at Galectin-3 [3] and at Galectin-3 [4] were 58.1 and 8.29, respectively.
For `CC(=O)N[C@H]1[C@@H](OCCOCCOCCn2cc(CCC(=O)NC[C@H]3O[C@@H]4O[C@H]5[C@H](O)[C@@H](O)[C@@H](O[C@H]6[C@H](O)[C@@H](O)[C@@H](O[C@H]7[C@H](O)[C@@H](O)[C@@H](O[C@H]8[C@H](O)[C@@H](O)[C@@H](O[C@H]9[C@H](O)[C@@H](O)[C@@H](O[C@H]%10[C@H](O)[C@@H](O)[C@@H](O[C@H]3[C@H](O)[C@H]4O)O[C@@H]%10CNC(=O)CCc3cn(CCOCCOCCO[C@H]4O[C@H](CO)[C@H](O)[C@H](O)[C@H]4NC(C)=O)nn3)O[C@@H]9CNC(=O)CCc3cn(CCOCCOCCO[C@H]4O[C@H](CO)[C@H](O)[C@H](O)[C@H]4NC(C)=O)nn3)O[C@@H]8CNC(=O)CCc3cn(CCOCCOCCO[C@H]4O[C@H](CO)[C@H](O)[C@H](O)[C@H]4NC(C)=O)nn3)O[C@@H]7CNC(=O)CCc3cn(CCOCCOCCO[C@H]4O[C@H](CO)[C@H](O)[C@H](O)[C@H]4NC(C)=O)nn3)O[C@@H]6CNC(=O)CCc3cn(CCOCCOCCO[C@H]4O[C@H](CO)[C@H](O)[C@H](O)[C@H]4NC(C)=O)nn3)O[C@@H]5CNC(=O)CCc3cn(CCOCCOCCO[C@H]4O[C@H](CO)[C@H](O)[C@H](O)[C@H]4NC(C)=O)nn3)nn2)O[C@H](CO)[C@H](O)[C@@H]1O`, in that order: 1.37 µM, 1.5 µM, 1070 and 153.
On to `[N-]=[N+]=NCCOCCOCCO[C@@H]1O[C@H](CO)[C@@H](O[C@@H]2O[C@H](CO)[C@H](O)[C@H](O)[C@H]2O)[C@H](O)[C@H]1O`, for which the relative binding affinity (RBA) on Galectin-3 [3] was less than 1.47.

By EC50 is commonly meant the concentration at which the effect is half-maximal. A low value points to a more potent agent.
